Source: ChEMBL document CHEMBL1157224, “2-substituted furans from the roots of Polyalthia evecta” (J Nat Prod, 2006)
Converted amounts (≈) assume the structure as drawn.

Assays:
NCI-H187 = assay: Cytotoxicity against human NCI-H187 cells; type: functional, cell-based
Summary of the method: (§1)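 Human breast cancer (BC) and small cell lung cancer (NCI-H187) lines; colorimetric assay per Skehan; IC50 read-out; ellipticine as reference.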

[1] = tested on: Mycobacterium tuberculosis; assay: Antimicrobial activity against Mycobacterium tuberculosis H37Ra by microplate alamar blue assay; type: functional
Summary of the method: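 M. tuberculosis H37Ra in microplate Alamar Blue assay; MIC read-out; isoniazid and kanamycin sulfate as reference drugs.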

Plasmodium falciparum [2] = assay: Antimicrobial activity against Plasmodium falciparum; type: functional, organism-based
Summary of the method: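 P. falciparum K1 (multidrug-resistant) kept in culture per Trager–Jensen; microculture radioisotope test; growth read as [3H]-hypoxanthine uptake; IC50 = concentration giving 50% fewer parasites; artemisinin as reference standard.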

Human alphaherpesvirus 1 = assay: Antiviral activity against HSV1; type: functional, organism-based
Summary of the method: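 Herpes simplex type 1 antiviral test by colorimetric method per Skehan; IC50 read-out; acyclovir as reference.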

Plasmodium falciparum [3] = assay: Antimalarial activity against Plasmodium falciparum K1 by [3H]hypoxanthine uptake; type: functional, organism-based
Summary of the method: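 Multidrug-resistant K1 parasites cultured per Trager–Jensen. In vitro microculture radioisotope test, with parasite growth read as [3H]-hypoxanthine uptake. IC50 is the concentration giving 50% reduction in parasite growth. Artemisinin run as standard.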

[4] = Cytotoxicity against human BC clls; type: functional, cell-based; summary of the method: as §1

Row | Compound | MIC [1] [µg/mL] | IC50 (Human alphaherpesvirus 1) [µg/mL] | also measured
1 | OCCCCCCCCCCCCCC#CC#CCCCCc1ccco1 | 6.25 (≈ 16.9 µM) |  | IC50 (NCI-H187): 12.4 µg/mL (≈ 33.5 µM)
2 | O=C(O)CCCC#CC#CCCCCCCCCCCCc1ccco1 |  | 47 (≈ 132 µM) | IC50 (Plasmodium falciparum [2]): 50 µg/mL (≈ 140 µM)
3 | O=C(O)CCCC#CCCCCCCCCCCCCCc1ccco1 |  | 19.4 (≈ 53.8 µM) | 
4 | COC(=O)CCCC#CCCCCCCCCCCCCCc1ccco1 | 3.1 (≈ 8.28 µM) |  | 
5 | COC(=O)CCCC#CC#CCCCCCCCCCCCc1ccco1 |  |  | IC50 (Plasmodium falciparum [2]): 3.7 µg/mL (≈ 9.99 µM)
6 | Nc1nc2c(ncn2COCCO)c(=O)[nH]1 [ACYCLOVIR] |  | 1.1 (≈ 4.88 µM) | 
7 | C[C@@H]1CC[C@H]2[C@@H](C)C(=O)O[C@@H]3O[C@@]4(C)CC[C@@H]1[C@]32OO4 [ARTEMISININ] |  |  | IC50 (Plasmodium falciparum [3]): 0.001 µg/mL (≈ 0.00354 µM)
8 | Cc1c2ccncc2c(C)c2c1[nH]c1ccccc12 [ELLIPTECINE] |  |  | IC50 [4]: 0.32 µg/mL (≈ 1.3 µM)
9 | NNC(=O)c1ccncc1 [ISONIAZID] | 0.04 (≈ 0.292 µM) |  | 
10 | NC[C@H]1O[C@H](O[C@H]2[C@H](O)[C@@H](O[C@H]3O[C@H](CO)[C@@H](O)[C@H](N)[C@H]3O)[C@H](N)C[C@@H]2N)[C@H](O)[C@@H](O)[C@@H]1O.O=S(=O)(O)O [KANAMYCIN SULFATE] | 2 |  | 
